Results as given in the M2OR odorant receptor database.

The molecules below were run against T1, UniProt L7N210. Conditions: stereoisomer not certain.
T1 sequence (whole entry): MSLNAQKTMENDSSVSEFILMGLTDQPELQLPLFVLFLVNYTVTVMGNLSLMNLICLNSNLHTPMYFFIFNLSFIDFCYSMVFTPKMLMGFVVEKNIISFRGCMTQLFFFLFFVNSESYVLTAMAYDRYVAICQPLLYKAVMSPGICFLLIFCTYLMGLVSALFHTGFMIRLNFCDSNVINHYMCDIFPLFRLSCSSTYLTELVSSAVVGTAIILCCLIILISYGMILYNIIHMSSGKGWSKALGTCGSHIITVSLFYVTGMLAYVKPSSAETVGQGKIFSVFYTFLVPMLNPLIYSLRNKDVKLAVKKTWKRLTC
How it was run: (§1)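 Whether a receptor–molecule pair is responsive (active) rests on the original authors' judgment that its measured signal was statistically different from baseline. Pairs without that judgment are non-responsive (inactive). Sources used varied assay methods, commonly transient luciferase assays in mammalian cell lines.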
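Further: active if original authors judged signal statistically different from baseline.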

Odorant receptor agonist call, active:
O=C1CCOc2ccccc21

Odorant receptor agonist call, inactive:
O=C(OCc1ccccc1)c1ccccc1O, CCCCCO, CCCCCCCC(=O)[O-].[H+], O=C([O-])CCCCCCC(=O)[O-].[H+].[H+], CCCC(C)=O, O=C([O-])CCCCCCCC(=O)[O-].[H+].[H+], O=C(O)CCCCCBr, CCC(C(=O)O)c1ccccc1 (stereo not given), CCCCCCC(=O)[O-].[H+], O=C1Cc2ccccc2O1, CCCCOC(=O)C(C)OC(=O)CCC (stereo not given), O=C(O)CCCCCCCCC(=O)O, CCCO

Each molecule was assayed against T2, UniProt Q3KPB0. Conditions: stereoisomer not certain.
T2 sequence (whole entry): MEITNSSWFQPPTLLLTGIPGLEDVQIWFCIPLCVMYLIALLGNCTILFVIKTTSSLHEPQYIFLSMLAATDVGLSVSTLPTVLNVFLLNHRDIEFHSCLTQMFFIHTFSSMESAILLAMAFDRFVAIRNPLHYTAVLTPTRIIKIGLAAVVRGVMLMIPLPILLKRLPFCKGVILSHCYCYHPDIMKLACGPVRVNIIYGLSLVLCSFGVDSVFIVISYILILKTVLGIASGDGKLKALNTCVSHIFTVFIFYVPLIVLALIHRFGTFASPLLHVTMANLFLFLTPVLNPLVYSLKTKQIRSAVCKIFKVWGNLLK
How it was run: as §1

Odorant receptor agonist call, inactive:
O=C([O-])CCCCCCC(=O)[O-].[H+].[H+], O=C([O-])CCCCCCCC(=O)[O-].[H+].[H+], O=C(O)CCCCCBr, O=C1CCOc2ccccc21, O=C1Cc2ccccc2O1, O=C(O)CCCCCCCCC(=O)O

Each molecule was assayed against T3, UniProt Q3U0P3. Conditions: stereoisomer not certain.
T3 sequence (whole entry): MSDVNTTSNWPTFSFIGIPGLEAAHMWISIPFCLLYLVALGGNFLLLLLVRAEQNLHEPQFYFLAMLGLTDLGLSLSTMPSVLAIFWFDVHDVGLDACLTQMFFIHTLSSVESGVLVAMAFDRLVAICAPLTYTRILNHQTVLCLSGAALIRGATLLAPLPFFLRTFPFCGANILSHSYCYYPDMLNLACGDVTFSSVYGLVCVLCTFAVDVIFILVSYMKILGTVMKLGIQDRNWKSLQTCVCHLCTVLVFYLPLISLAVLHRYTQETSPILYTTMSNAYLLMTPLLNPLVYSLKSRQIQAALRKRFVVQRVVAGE
How it was run: as §1

Odorant receptor agonist call, inactive:
O=C(OCc1ccccc1)c1ccccc1O, O=C([O-])CCCCCCC(=O)[O-].[H+].[H+], O=C([O-])CCCCCCCC(=O)[O-].[H+].[H+], O=C(O)CCCCCBr, O=C1CCOc2ccccc21, O=C1Cc2ccccc2O1, O=C(O)CCCCCCCCC(=O)O, CCCO

The molecules below were run against T4, UniProt Q7TQU8. Conditions: stereoisomer not certain.
T4 sequence (whole entry): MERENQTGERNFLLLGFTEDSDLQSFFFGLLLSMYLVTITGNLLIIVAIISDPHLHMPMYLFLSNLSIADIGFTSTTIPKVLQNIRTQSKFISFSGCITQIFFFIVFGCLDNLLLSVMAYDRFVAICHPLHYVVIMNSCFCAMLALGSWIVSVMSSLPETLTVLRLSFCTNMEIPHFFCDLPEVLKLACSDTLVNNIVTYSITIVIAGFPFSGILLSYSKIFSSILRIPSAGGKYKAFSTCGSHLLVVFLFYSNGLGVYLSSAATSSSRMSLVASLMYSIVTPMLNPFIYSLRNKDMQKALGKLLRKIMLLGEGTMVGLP
How it was run: as §1

Odorant receptor agonist call, inactive:
O=C(OCc1ccccc1)c1ccccc1O, O=C([O-])CCCCCCC(=O)[O-].[H+].[H+], O=C([O-])CCCCCCCC(=O)[O-].[H+].[H+], O=C(O)CCCCCBr, O=C1CCOc2ccccc21, O=C1Cc2ccccc2O1, O=C(O)CCCCCCCCC(=O)O, CCCO

These molecules were tested against T5, UniProt Q7TQV4. Conditions: stereoisomer not certain.
T5 sequence (whole entry): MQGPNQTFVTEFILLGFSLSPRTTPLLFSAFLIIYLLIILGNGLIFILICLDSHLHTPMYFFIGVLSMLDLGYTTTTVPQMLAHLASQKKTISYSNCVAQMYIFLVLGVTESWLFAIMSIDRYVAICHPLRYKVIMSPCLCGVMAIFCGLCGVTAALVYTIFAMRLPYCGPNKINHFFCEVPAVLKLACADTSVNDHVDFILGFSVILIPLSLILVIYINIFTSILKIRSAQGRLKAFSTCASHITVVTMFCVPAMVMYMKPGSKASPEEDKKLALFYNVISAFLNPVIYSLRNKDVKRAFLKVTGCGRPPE
How it was run: as §1

Odorant receptor agonist call, inactive:
CCCCCO, CCCCCCCC(=O)[O-].[H+], CCCC(C)=O, O=C1CCOc2ccccc21, CCC(C(=O)O)c1ccccc1 (stereo not given), CCCCCCC(=O)[O-].[H+], CCCCOC(=O)C(C)OC(=O)CCC (stereo not given)

Odorant receptor agonist call, active:
O=C1Cc2ccccc2O1

Each molecule was assayed against T6, UniProt Q7TR71. Conditions: stereoisomer not certain.
T6 sequence (whole entry): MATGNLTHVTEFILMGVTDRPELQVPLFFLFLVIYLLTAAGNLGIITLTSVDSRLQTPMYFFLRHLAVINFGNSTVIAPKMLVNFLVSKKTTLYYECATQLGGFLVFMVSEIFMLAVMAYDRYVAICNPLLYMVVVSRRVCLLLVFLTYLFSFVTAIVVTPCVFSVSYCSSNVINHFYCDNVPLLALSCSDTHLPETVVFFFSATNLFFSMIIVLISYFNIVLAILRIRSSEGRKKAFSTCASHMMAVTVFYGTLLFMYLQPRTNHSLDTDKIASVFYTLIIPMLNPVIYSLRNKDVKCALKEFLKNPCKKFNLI
How it was run: as §1

Odorant receptor agonist call, inactive:
CCCCCO, CCCCCCCC(=O)[O-].[H+], CCCC(C)=O, CCC(C(=O)O)c1ccccc1 (stereo not given), CCCCCCC(=O)[O-].[H+], O=C1Cc2ccccc2O1, CCCCOC(=O)C(C)OC(=O)CCC (stereo not given)

Odorant receptor agonist call, active:
O=C1CCOc2ccccc21

Each molecule was assayed against T7, UniProt Q7TR79. Conditions: stereoisomer not certain.
T7 sequence (whole entry): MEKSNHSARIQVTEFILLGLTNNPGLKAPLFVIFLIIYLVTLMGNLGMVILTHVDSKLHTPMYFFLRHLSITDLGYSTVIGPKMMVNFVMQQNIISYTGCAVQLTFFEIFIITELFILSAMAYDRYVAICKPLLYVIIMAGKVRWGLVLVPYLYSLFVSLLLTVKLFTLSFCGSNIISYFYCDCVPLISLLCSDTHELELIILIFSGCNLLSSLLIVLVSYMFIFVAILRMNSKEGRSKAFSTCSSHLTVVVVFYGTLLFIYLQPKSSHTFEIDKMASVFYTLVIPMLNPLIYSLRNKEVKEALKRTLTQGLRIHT
How it was run: as §1

Odorant receptor agonist call, inactive:
O=C(OCc1ccccc1)c1ccccc1O, O=C([O-])CCCCCCC(=O)[O-].[H+].[H+], O=C([O-])CCCCCCCC(=O)[O-].[H+].[H+], O=C(O)CCCCCBr, O=C1CCOc2ccccc21, O=C1Cc2ccccc2O1, O=C(O)CCCCCCCCC(=O)O, CCCO

These molecules were tested against T8, UniProt Q7TRA3. Conditions: stereoisomer not certain.
T8 sequence (whole entry): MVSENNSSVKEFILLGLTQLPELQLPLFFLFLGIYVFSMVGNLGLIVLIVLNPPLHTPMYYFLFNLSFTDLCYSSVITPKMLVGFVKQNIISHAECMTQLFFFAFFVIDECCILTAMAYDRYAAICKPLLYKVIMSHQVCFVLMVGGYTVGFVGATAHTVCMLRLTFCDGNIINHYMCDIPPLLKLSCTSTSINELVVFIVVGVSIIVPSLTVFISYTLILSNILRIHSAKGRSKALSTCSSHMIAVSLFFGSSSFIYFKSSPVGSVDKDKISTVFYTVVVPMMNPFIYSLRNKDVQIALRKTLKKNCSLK
How it was run: as §1

Odorant receptor agonist call, active:
O=C1CCOc2ccccc21

Odorant receptor agonist call, inactive:
CCCCCO, CCCCCCCC(=O)[O-].[H+], CCCC(C)=O, CCC(C(=O)O)c1ccccc1 (stereo not given), CCCCCCC(=O)[O-].[H+], O=C1Cc2ccccc2O1, CCCCOC(=O)C(C)OC(=O)CCC (stereo not given)

These molecules were tested against T9, UniProt Q7TRE4. Conditions: stereoisomer not certain.
T9 sequence (whole entry): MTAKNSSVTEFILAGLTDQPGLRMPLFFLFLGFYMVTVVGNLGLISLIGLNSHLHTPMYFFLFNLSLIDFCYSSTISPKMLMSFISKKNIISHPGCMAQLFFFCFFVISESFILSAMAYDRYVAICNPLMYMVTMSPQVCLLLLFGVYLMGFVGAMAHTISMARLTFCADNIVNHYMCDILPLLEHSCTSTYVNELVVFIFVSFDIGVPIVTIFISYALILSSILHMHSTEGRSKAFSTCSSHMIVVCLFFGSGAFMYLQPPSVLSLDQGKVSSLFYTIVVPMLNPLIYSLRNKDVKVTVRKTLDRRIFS
How it was run: as §1

Odorant receptor agonist call, inactive:
CCCCCO, CCCCCCCC(=O)[O-].[H+], CCCC(C)=O, O=C1CCOc2ccccc21, CCC(C(=O)O)c1ccccc1 (stereo not given), CCCCCCC(=O)[O-].[H+], O=C1Cc2ccccc2O1, CCCCOC(=O)C(C)OC(=O)CCC (stereo not given)

The molecules below were run against T10, UniProt Q7TRM0. Conditions: stereoisomer not certain.
T10 sequence (whole entry): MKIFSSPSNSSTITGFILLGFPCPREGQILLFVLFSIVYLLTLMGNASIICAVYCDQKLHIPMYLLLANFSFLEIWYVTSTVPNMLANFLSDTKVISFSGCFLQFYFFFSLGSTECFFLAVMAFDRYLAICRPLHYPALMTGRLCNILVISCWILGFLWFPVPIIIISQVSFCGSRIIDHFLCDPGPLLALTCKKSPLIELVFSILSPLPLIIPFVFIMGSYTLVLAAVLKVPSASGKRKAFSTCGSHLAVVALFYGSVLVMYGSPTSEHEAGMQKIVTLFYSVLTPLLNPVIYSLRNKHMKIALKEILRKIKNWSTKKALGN
How it was run: as §1

Odorant receptor agonist call, inactive:
O=C(O)CCCBr, CCCCCCCC(=O)[O-].[H+], O=C([O-])CCCCCCC(=O)[O-].[H+].[H+], O=C([O-])CCCCCCCC(=O)[O-].[H+].[H+], O=C(O)CCCCCBr, CCCCCCC(=O)[O-].[H+], O=C([O-])CCCCC(=O)[O-].[H+].[H+], O=C(O)CCCCCC(=O)O, O=C(O)CCCCBr

Each molecule was assayed against T11, UniProt Q7TRN9. Conditions: stereoisomer not certain.
T11 sequence (whole entry): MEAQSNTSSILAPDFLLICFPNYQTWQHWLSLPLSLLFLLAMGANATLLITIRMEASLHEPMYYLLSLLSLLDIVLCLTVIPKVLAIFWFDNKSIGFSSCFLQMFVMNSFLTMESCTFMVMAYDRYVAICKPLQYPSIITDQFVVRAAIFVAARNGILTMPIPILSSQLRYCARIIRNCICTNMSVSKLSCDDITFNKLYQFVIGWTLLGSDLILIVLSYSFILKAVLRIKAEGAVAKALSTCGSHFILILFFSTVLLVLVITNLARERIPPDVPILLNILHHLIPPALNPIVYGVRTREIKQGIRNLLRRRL
How it was run: as §1

Odorant receptor agonist call, active:
CCCCCCCC(=O)[O-].[H+], CCCCCCC(=O)[O-].[H+]

Odorant receptor agonist call, inactive:
CCCCCO, O=C(O)CCCBr, O=C([O-])CCCCCCC(=O)[O-].[H+].[H+], O=C([O-])CCCCCCCC(=O)[O-].[H+].[H+], O=C(O)CCCCCBr, O=C([O-])CCCCC(=O)[O-].[H+].[H+], O=C(O)CCCCCC(=O)O, O=C(O)CCCCBr
